The target in series [1] is Maltase-glucoamylase (Homo sapiens) (UniProt O43451). The series can be described thus: Inhibition of alpha-glucosidase in 1.20 mg/200 uL.
The test system of series [2] is Vesicular stomatitis virus. In words: Antiviral activity against VSV. The format is functional. A digest of the protocol:
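Tested in both E6SM and HeLa cell cultures; the minimum inhibitory concentration is the level that reduces virus-induced cytopathogenicity by 50%.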

In series [3] the test system is Respiratory syncytial virus. In words: Antiviral activity against RSV. Format: functional. To be noted: human respiratory syncytial virus. In short, it runs like this: (§1)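 Antiviral test in HeLa cell cultures; the minimum inhibitory concentration is the level that reduces virus-induced cytopathogenicity by 50%.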
The nature of series [4]: Cytotoxicity against HeLa cells. The format is cell-based. To be noted: human, read-out: MIC. In short, it runs like this:
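HeLa cell cultures examined by microscopy; the minimal cytotoxic concentration is the level that causes a microscopically detectable alteration of normal cell morphology.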

Another series concerns Coxsackievirus B4. The series can be described thus: Antiviral activity against CV B4. The format is functional. To be noted: Enterovirus B. In short, it runs like this:
as §1

Series [5] can be described thus: Cytostatic activity against mouse L1210/0 cells. Format: functional, cell-based. A digest of the protocol:
(§2)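 Tumour cell proliferation assay; IC50 is the compound concentration that inhibits cell proliferation by 50%.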

Another series has as its system MOLT-4. In words: Cytostatic activity against human Molt4/C8 cells. Format: functional, cell-based. In short, it runs like this:
as §2

Another series deals with CCRF-CEM. The series can be described thus: Cytostatic activity against human CEM/0 cells. The format is functional, cell-based. In short, it runs like this:
as §2

Series [6] is described as follows: Cytotoxicity against E6SM cells. The format is cell-based. The following applies: human, read-out: MIC. A digest of the protocol: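 Microscopic scoring of E6SM cell cultures; minimal cytotoxic concentration is the concentration causing a detectable alteration of normal cell morphology.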
Another series has as its system Vaccinia virus. In words: Antiviral activity against vaccinia virus. The format is functional. To be noted: Orthopoxvirus vaccinia. A digest of the protocol:
(§3)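 Antiviral test in E6SM cell cultures; the minimum inhibitory concentration is the level that reduces virus-induced cytopathogenicity by 50%.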

The subject of series [7] is Human alphaherpesvirus 1. In words: Antiviral activity against HSV1 KOS. Format: functional. To be noted: Human alphaherpesvirus 1, KOS. A digest of the protocol: as §3
The subject of the next series is Human alphaherpesvirus 2. In words: Antiviral activity against HSV2 G. The following applies: Human alphaherpesvirus 2, G. Format: functional. In short, it runs like this:
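Virus-induced cytopathogenicity in E6SM cell cultures; value is the concentration needed to reduce cytopathogenicity by 50%.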

In series [8] the test system is Human alphaherpesvirus 1. In words: Antiviral activity against HSV1 TK KOS ACVr. Format: functional. The following applies: Human alphaherpesvirus 1, TK KOS ACVr. A digest of the protocol:
as §3

Values after ≈ are worked out from the molar mass of the structure shown. Active and inactive are the calls of the source. The calls are words filed in the database; no cut-off is given here. Some results are limits rather than exact numbers.

Chain of Maltase-glucoamylase (Homo sapiens) (O43451 whole entry, looked up): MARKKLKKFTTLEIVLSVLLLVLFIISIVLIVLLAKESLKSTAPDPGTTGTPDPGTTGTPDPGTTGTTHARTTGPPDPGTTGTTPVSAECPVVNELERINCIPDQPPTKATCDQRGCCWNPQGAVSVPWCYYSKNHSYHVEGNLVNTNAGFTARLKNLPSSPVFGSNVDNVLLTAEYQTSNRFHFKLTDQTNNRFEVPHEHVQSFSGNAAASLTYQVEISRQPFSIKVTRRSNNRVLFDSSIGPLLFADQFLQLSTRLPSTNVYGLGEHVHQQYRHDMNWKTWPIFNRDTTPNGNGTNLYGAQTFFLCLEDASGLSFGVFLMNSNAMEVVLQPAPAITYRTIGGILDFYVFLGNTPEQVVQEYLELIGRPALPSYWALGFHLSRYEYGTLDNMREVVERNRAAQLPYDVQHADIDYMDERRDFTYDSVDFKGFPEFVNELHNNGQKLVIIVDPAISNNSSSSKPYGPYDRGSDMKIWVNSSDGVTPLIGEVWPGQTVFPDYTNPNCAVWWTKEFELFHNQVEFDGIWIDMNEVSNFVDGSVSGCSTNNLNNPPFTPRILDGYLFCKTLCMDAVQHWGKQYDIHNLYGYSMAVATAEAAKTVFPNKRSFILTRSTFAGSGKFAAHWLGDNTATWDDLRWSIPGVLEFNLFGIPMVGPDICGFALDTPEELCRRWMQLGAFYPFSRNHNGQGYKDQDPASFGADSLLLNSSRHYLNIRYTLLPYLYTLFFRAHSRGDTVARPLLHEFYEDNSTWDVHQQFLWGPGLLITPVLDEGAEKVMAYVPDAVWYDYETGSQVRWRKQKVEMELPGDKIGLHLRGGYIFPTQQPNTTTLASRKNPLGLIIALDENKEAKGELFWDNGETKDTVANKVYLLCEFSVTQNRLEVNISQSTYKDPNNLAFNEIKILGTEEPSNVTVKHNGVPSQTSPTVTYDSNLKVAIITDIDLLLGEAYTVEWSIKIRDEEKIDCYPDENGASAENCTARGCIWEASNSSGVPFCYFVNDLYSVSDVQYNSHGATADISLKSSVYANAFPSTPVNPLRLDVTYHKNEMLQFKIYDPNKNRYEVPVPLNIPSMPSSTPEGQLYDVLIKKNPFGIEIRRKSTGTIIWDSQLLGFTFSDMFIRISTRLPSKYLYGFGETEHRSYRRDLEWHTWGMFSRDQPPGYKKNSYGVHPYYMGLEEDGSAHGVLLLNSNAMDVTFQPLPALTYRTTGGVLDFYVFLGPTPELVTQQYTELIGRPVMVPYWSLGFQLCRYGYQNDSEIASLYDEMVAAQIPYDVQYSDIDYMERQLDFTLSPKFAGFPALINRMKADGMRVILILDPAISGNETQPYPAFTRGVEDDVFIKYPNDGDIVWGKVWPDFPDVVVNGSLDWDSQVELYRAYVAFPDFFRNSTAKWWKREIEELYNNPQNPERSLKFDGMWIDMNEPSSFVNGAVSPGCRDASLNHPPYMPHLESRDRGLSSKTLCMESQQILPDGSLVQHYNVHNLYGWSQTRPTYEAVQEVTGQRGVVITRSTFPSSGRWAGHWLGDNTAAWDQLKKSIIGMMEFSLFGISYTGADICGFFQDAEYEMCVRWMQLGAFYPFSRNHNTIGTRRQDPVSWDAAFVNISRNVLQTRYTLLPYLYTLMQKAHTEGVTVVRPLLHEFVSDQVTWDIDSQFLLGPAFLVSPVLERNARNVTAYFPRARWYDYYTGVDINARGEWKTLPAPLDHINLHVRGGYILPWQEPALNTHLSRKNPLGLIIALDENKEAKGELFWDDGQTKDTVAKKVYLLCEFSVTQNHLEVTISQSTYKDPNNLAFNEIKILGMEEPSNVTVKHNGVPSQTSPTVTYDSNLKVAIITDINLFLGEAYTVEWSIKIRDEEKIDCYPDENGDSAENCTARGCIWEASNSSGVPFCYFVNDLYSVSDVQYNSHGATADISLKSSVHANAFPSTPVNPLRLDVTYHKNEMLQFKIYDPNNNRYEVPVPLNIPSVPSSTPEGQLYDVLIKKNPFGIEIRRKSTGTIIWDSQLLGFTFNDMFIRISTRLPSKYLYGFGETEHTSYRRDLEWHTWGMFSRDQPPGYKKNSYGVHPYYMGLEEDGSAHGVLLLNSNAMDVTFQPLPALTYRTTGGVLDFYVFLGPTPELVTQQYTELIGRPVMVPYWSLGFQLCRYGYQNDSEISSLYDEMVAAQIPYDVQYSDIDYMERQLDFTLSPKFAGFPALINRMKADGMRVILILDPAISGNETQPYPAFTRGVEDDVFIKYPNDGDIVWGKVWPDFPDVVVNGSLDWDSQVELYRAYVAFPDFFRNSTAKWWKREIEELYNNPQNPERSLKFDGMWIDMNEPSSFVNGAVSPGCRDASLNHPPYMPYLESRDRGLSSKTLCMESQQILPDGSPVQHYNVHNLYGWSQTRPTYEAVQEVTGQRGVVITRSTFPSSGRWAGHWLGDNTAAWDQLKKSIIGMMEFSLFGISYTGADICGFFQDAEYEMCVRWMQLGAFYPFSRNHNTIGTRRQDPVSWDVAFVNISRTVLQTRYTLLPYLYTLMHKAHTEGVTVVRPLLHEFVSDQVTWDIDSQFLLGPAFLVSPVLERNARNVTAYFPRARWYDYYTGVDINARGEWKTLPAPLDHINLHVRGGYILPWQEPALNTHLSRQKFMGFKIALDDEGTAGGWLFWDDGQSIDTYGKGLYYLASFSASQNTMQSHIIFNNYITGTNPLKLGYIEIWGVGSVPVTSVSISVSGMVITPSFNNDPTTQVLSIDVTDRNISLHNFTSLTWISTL

With `CC1=C(C(=O)O)C(=O)C2=C3[C@@](C)(CCC[C@]13C)CO2`, the outcome in [1] was inactive.

Regarding `CC(C)=CCC/C(C)=C/CC/C(C)=C/CC[C@]1(C)CCc2cc(O)cc(C)c2O1`, the result in [1] was inactive.

As usually defined, the inhibition is the share of the control response that was lost under treatment. On to `COC1O[C@H]2O[C@H](C3=C[C@@H](OC(C)=O)[C@H]4C(C)(C)CCC[C@]4(C)[C@@]3(O)C=O)O[C@@]23C1=C[C@@H](OC(C)=O)[C@H]1C(C)(C)CCC[C@@]13C` (stereo partly drawn), for which, in series [1], the inhibition is 26.5%.

For `OC[C@H]1NC[C@H](O)[C@@H](O)[C@@H]1O`, the inhibition in series [1] stood at 100%.

As for `CC(=O)O[C@@H]1C=C([C@@H]2O[C@@H]3O[C@H](O)C4=C[C@@H](OC(C)=O)[C@H]5C(C)(C)CCC[C@]5(C)[C@]43O2)[C@](O)(C=O)[C@@]2(C)CCCC(C)(C)[C@H]12`, the result in series [1] was inactive.

Consider `NC(=O)c1ncn([C@@H]2O[C@H](CO)[C@@H](O)[C@H]2O)n1` [RIBAVIRIN], for which the MIC in series [2] was 300 µM (≈ 73.3 µg/mL); in series [3] it was 60 µM (≈ 14.7 µg/mL); in the series with Coxsackievirus B4 it was above 500 µM. For the same compound, the MCC in series [4] is above 500 µM.

Regarding `CC1(C)CCC[C@]2(C)[C@H](C=O)C(C=O)=CC[C@@H]12`, the result in series [1] was inactive.

As to `CC(=O)OC1=CC2=C(COC2=O)[C@@]2(C)CCCC(C)(C)[C@H]12`, the outcome in series [1] was inactive.

As a reminder, the IC50 is the concentration that inhibits the measured activity by half. Read a low IC50 as greater potency. `CC(=O)O[C@@H]1C=C(C2O[C@@H]3OC(O)C4=C[C@@H](OC(C)=O)[C@H]5C(C)(C)CCC[C@]5(C)[C@]43O2)[C@](O)(C=O)[C@@]2(C)CCCC(C)(C)[C@H]12` (stereo partly drawn) [CAPSICODENDRIN] returned an inhibition in series [1] of 89.4%. The figures for the IC50 (in [5]; with MOLT-4; in the series on CCRF-CEM) were 1210 nM, 940 nM and 860 nM, respectively. For the same compound, the MCC in series [6] was at least 1030 nM; in [4] it was 5.16 µM. The MIC (with Vaccinia virus; in series [2]; in series [3]; against Human alphaherpesvirus 1 [7]; against Human alphaherpesvirus 2; against Coxsackievirus B4) was above 1.03 µM each time. In the series with Human alphaherpesvirus 1 [8], this compound displayed an MIC above 1.03 µM.

For `CC(=O)O[C@@H]1[C@H]([C@@H]2C3=C(C(=O)OC3)[C@@]3(C)CCCC(C)(C)[C@@H]3[C@@H]2OC(C)=O)C2=C(C(=O)OC2)[C@@]2(C)CCCC(C)(C)[C@H]12`, the result in series [1] was inactive.

In the case of `CC1(C)CCC[C@]2(C)[C@H]3COC(=O)C3=CC[C@@H]12`, the result in series [1] was inactive.

For `CC(=O)O[C@@H]1C=C(C=O)[C@](O)(C=O)[C@@]2(C)CCCC(C)(C)[C@H]12` [CINNAMODIAL], the inhibition in series [1] is 78.2%. The IC50 in [5] turned out to be 580 nM; in the series on MOLT-4 it was 1510 nM; with CCRF-CEM it was 1610 nM. For the same compound, the results for the MCC in series [6] and in series [4] were at least 2060 nM and 10.3 µM, respectively. The MIC (in the series on Vaccinia virus; in series [2]; in series [3]; in the series with Human alphaherpesvirus 1 [7]; with Human alphaherpesvirus 2; with Coxsackievirus B4) was above 2.06 µM each time. Besides, the MIC in the series on Human alphaherpesvirus 1 [8] is above 2.06 µM.

As to `Nc1nc2c(ncn2COCCO)c(=O)[nH]1` [ACYCLOVIR], the MCC in [6] is above 500000 nM. In addition, the MIC is above 500 µM with Vaccinia virus; above 500 µM in series [2]; 0.48 µM (≈ 0.108 µg/mL) against Human alphaherpesvirus 1 [7]; 0.48 µM (≈ 0.108 µg/mL) in the series with Human alphaherpesvirus 2; 60 µM (≈ 13.5 µg/mL) with Human alphaherpesvirus 1 [8].

For `CC(=O)O[C@@H]1[C@@H](O[C@H]2O[C@@H]3O[C@H](C4=C[C@@H](OC(C)=O)[C@H]5C(C)(C)CCC[C@]5(C)[C@@]4(O)C=O)O[C@@]34C2=C[C@@H](OC(C)=O)[C@H]2C(C)(C)CCC[C@@]24C)C2=C(C(=O)OC2)[C@@]2(C)CCCC(C)(C)[C@H]12`, the outcome in series [1] was inactive.

Take `CC(=O)O[C@@H]1C=C2C3OC4OC5OC(O[C@@]24[C@@]2(C)CCCC(C)(C)[C@H]12)C1=C[C@@H](OC(C)=O)[C@H]2C(C)(C)CCC[C@]2(C)[C@]15O3`: the result in series [1] was inactive.

Consider `CC1(C)CCC[C@]2(C)C3=C(C=C[C@@H]12)C(=O)OC3`, for which the result in series [1] was inactive.

(Values after ChEMBL document CHEMBL1141413, “Cinnamacrins A-C, cinnafragrin D, and cytostatic metabolites with alpha-glucosidase inhibitory activity from Cinnamosma macrocarpa” (J Nat Prod, 2007).)
